Activity calls are given as the source filed them. The calls are words filed in the database; no cut-off is given here.
How the values were obtained:
[1] = molecular target: T1, Lysosomal alpha-mannosidase (Homo sapiens, UniProt O00754); test: Inhibition of alpha-mannosidase in human LNZ308 cells; assay type: cell-based
T1 sequence (O00754 whole entry): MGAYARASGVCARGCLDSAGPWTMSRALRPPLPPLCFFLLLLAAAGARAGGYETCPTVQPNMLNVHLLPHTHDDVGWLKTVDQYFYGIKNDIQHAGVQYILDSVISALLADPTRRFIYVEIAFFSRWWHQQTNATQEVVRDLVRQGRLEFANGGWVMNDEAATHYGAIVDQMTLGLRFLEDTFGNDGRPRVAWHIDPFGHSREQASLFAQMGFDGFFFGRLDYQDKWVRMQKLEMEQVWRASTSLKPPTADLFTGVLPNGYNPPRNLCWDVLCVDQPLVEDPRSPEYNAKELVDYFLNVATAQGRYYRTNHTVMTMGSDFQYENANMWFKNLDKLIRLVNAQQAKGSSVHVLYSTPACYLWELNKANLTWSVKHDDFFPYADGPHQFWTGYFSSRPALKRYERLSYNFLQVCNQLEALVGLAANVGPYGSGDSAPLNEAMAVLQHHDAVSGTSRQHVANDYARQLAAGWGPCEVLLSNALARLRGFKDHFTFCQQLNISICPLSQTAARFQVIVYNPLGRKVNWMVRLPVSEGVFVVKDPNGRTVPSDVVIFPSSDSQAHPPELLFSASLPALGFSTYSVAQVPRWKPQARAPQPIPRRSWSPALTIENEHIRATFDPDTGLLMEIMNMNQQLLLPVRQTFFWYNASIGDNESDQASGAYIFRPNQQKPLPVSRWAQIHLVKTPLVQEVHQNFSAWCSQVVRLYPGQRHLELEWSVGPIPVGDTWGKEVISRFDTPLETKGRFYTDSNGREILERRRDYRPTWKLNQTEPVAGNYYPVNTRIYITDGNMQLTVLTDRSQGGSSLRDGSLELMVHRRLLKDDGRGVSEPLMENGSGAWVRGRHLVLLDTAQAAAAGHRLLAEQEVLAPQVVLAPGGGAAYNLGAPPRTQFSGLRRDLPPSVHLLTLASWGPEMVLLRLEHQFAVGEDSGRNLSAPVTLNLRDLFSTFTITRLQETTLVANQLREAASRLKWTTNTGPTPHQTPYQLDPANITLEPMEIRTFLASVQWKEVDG
Procedure, shortened: (§1)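 Cell layers extracted in pH 5.0 phosphate buffer with 0.1% Triton X-100. Extracts were preincubated with increasing inhibitor concentrations (30 min, 37 °C), then given 4-methylumbelliferyl-α-D-mannopyranoside (150 µM final). Fluorescence increase (ex 360/em 460 nm) followed for 30 min at 37 °C. KM was determined first; IC50 and Ki were derived graphically. Swainsonine served as reference.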

[2] = molecular target: T1, Lysosomal alpha-mannosidase; test: Inhibition of alpha-mannosidase in human LN18 cells; assay type: cell-based; procedure, shortened: as §1
[3] = molecular target: T1, Lysosomal alpha-mannosidase; test: Inhibition of alpha-mannosidase in human HCEC; assay type: cell-based; procedure, shortened: as §1
[4] = Growth inhibition of melanoma cells; assay type: functional, cell-based; settings: Melanoma tumor cell line
[5] = Inhibition of drosophila golgi alpha-mannosidase 2
Procedure, shortened: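 It was preincubated 30 min at 20 °C with inhibitor added in DMSO, then given p-nitrophenyl α-mannopyranoside, all at 10% final DMSO and 20 °C. Timed aliquots were stopped with equal-volume 0.5 M sodium carbonate and read at A405. Ki was fitted by nonlinear regression on the linear portion of the time course.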

[6] = Inhibition of jack bean alpha-mannosidase; set-up: species or system Canavalia ensiformis
Procedure, shortened: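 Jack bean enzyme (0.01–0.5 U/mL) preincubated 5 min at 20 °C with inhibitor, then reacted 20 min at 37 °C with increasing 4-nitrophenyl-α-D-mannopyranoside at pH 5.5. Stopped with 0.2 M borate pH 9.8; 4-nitrophenolate read at 410 nm. IC50 found graphically, or Ki and inhibition type from Lineweaver–Burk plots.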

HCEC = test: Decrease in incorporation of [3H]Mann into TCA-precipitable high molecular weight cellular molecule in human HCEC at 200 uM after 6 hrs; assay type: functional, cell-based
Procedure, shortened: (§2)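 Cells given 200 µM inhibitor together with [2,3,4,5-3H]-L-Leu or [2,6-3H]-D-Mann (0.4 µCi/ml final). LNZ308 were seeded 10 h before a 14 h exposure; HCEC were exposed for 6 h. Incorporation measured by 10% TCA precipitation, solubilization in 0.1 N NaOH and beta counting. The Mann/Leu ratio of decrease, treated vs. control, was calculated. Triplicate wells, means ± SD.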

[7] = Growth inhibition of human HCEC after 24 hrs by MTT assay; assay type: cell-based; settings: for Activity: human, hcec
Procedure, shortened: (§3)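 Cells seeded 2 days before in the same medium (glioblastoma lines in DMEM 4.5 g/l glucose, 5% FCS; HCEC with 10% FCS), then exposed to increasing concentrations for 24 h. MTT (5 mg/ml in PBS) was added without medium change for 2 h at 37 °C. Formazan was dissolved in isopropanol-HCl and read at 540 nm. Growth inhibition is the ratio of MTT reduction, treated to untreated. Triplicate wells.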

[8] = (§4) Growth inhibition of human LNZ308 cells after 24 hrs by MTT assay; assay type: functional, cell-based; settings: LNZ308, 24 h; procedure, shortened: as §3
[9] = (§5) Growth inhibition of human LN18 cells after 24 hrs by MTT assay; assay type: functional, cell-based; settings: LN-18, 24 h; procedure, shortened: as §3
LNZ308 [10] = test: Decrease in incorporation of [3H]Mann into TCA-precipitable high molecular weight cellular molecule in human LNZ308 cells at 200 uM after 14 hrs; assay type: functional, cell-based; procedure, shortened: as §2
[11] = Growth inhibition of human HCEC at 300 uM after 24 hrs by MTT assay; assay type: cell-based; settings: HCEC cells, read-out: GI; procedure, shortened: as §3
[12] = Growth inhibition of human LNZ308 cells at 300 uM after 24 hrs by MTT assay; assay type: functional; settings: LNZ308, 24 h, read-out: GI; procedure, shortened: as §3
[13] = Growth inhibition of human LN18 cells at 300 uM after 24 hrs by MTT assay; assay type: functional; settings: LN-18, 24 h, read-out: GI; procedure, shortened: as §3
LNZ308 [14] = test: as §4; assay type: functional, cell-based; procedure, shortened: as §3
LN-18 = test: as §5; assay type: functional, cell-based; procedure, shortened: as §3

O=C(OC[C@H](NC[C@H]1NC[C@H](O)[C@@H]1O)c1ccccc1)c1ccc(Br)cc1
IC50 [1]: 75 µM | IC50 [2]: 200 µM | IC50 [3]: 75 µM | IC50 [4]: 125 µM

O[C@H]1[C@H]2[C@H](O)CCCN2C[C@H]1O [TRIDOLGOSIR]
IC50 [1]: 0.02 µM | IC50 [5]: 0.04 µM | Ki [5]: 0.02 µM | IC50 [2]: 0.05 µM | IC50 [3]: 0.01 µM | IC50 [6]: 0.04 µM | Ki [6]: 0.155 µM

CN1C(=O)[C@H](O)[C@H](O)[C@H]1CN[C@@H](COC(=O)c1ccc(Br)cc1)c1ccccc1
IC50 [1]: 7.5 µM | Activity (HCEC): Active | IC50 [2]: 75 µM | IC50 [3]: 0.75 µM | IC50 ([7]; Homo sapiens, HCEC): 100 µM | IC50 [8]: 175 µM | IC50 [9]: 145 µM | Activity (LNZ308 [10]): Active

O=C(OC[C@H](NC[C@H]1NC(=O)[C@H](O)[C@@H]1O)c1ccccc1)c1ccc(Br)cc1
inhibition at 24 h, 300 µM [11]: 85% | IC50 [1]: 150 µM | inhibition of growth at 300 µM [12]: 51% | inhibition of growth at 300 µM [13]: 59% | IC50 [2]: 750 µM | IC50 [3]: 75 µM

CN1C(=O)[C@H](O)[C@H](O)[C@H]1CN[C@@H](CO)c1ccccc1
IC50 [1]: 0.5 µM | Ki [1]: 0.55 µM | IC50 [2]: 2 µM | Ki [2]: 3.2 µM | IC50 [3]: 0.5 µM | Ki [3]: 0.67 µM | Activity [7]: Not Active | Ki [6]: 0.206 µM | Activity (LNZ308 [14]): inactive | Activity (LN-18): inactive

O=C1N[C@H](CN[C@@H](CO)c2ccccc2)[C@@H](O)[C@H]1O
IC50 [1]: 50 µM | IC50 [2]: 350 µM | IC50 [3]: 75 µM | Activity [7]: Not Active | Ki [6]: 4 µM | Activity (LNZ308 [14]): inactive | Activity (LN-18): inactive

OC[C@H](NC[C@H]1NC[C@H](O)[C@@H]1O)c1ccccc1
IC50 [1]: 50 µM | Ki [1]: 41.5 µM | IC50 [5]: 80 µM | Ki [5]: 67 µM | IC50 [2]: 50 µM | Ki [2]: 32.5 µM | IC50 [3]: 25 µM | Ki [3]: 23.3 µM

From ChEMBL document CHEMBL1155812, “Functionalized pyrrolidine inhibitors of human type II alpha-mannosidases as anti-cancer agents: optimizing the fit to the active site” (Bioorg Med Chem, 2008)
